ChEMBL document CHEMBL1136923, “Highly potent, orally available anti-inflammatory broad-spectrum chemokine inhibitors” (J Med Chem, 2009)

Columns and labels:
Mus musculus [1] = assay: Antiinflammatory activity in mouse assessed as inhibition of LPS-induced TNFalpha upregulation at 450 pg, po measured 2 hrs after LPS challenge; format: functional
Summary of the method: (§1)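 Murine sublethal endotoxemia: LPS given intraperitoneally, with serum TNF-α measured 2 h after the LPS injection as the end point. Compound was given subcutaneously or orally. Vehicle was 0.6% DMSO and 1% carboxymethylcellulose (final concentrations) in sterile water. Effect is reported as % relative to control.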

Mus musculus [2] = assay: Antiinflammatory activity in mouse assessed as inhibition of LPS-induced TNFalpha upregulation at 0.013 ug, sc measured 2 hrs after LPS challenge; format: functional; summary of the method: as §1
Mus musculus [3] = assay: Antiinflammatory activity in mouse assessed as inhibition of LPS-induced TNFalpha upregulation at 0.0013 mg, sc measured 2 hrs after LPS challenge; format: functional; summary of the method: as §1
[4] = target: C-C chemokine receptor type 2 (Homo sapiens) (UniProt P41597); assay: Antagonist activity at CCR2 in human THP1 cells assessed as inhibition of CCL2-induced chemotaxis after 2 hrs by microtiter format trans-well migration assay; format: functional, cell-based; settings: THP-1
Summary of the method: (§2)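 Microtiter trans-well migration assay in Gey's balanced salt solution with 1 mg/mL endotoxin-free BSA, no fetal calf serum. Migration ran 2 h at 37 °C. Compounds dissolved in DMSO and added to both top and bottom compartments, final DMSO 1%.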

[5] = target: C-C chemokine receptor type 2 (Homo sapiens) (UniProt P41597); assay: Antagonist activity at CCR2 in human THP1 cells assessed as inhibition of CCL2-induced chemotaxis at 10 nM after 2 hrs by microtiter format trans-well migration assay; format: functional, cell-based; settings: THP-1; summary of the method: as §2
[6] = target: C-C chemokine receptor type 2 (Homo sapiens) (UniProt P41597); assay: Antagonist activity at CCR2 in human THP1 cells assessed as inhibition of CCL2-induced chemotaxis at 0.1 nM after 2 hrs by microtiter format trans-well migration assay; format: functional, cell-based; settings: THP-1; summary of the method: as §2
[7] = AUC (0 to t) in Sprague-Dawley rat at 1 mg/kg, iv administered as single dose; format: ADME, organism-based, Plasma; design: dose 1 mg/kg, route intravenous; settings: Sprague-Dawley, plasma
Summary of the method: (§3)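 Male Sprague-Dawley rats, three per compound per route, single dose. IV vehicle 5% DMSO in 0.9% saline; oral gavage vehicle 1% carboxymethylcellulose in 0.9% saline; fed ad libitum. Plasma taken 5–480 min post-dose, extracted with 0.1% formic acid in acetonitrile, quantified by LC/MS/MS (positive mode). AUC(0–t) by linear/log trapezoidal rule; IV curve back-extrapolated assuming initial volume 0.26 L/kg.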

[8] = Half life in Sprague-Dawley rat at 3 mg/kg, po administered as single dose; format: ADME, organism-based; design: dose 3 mg/kg, route oral; settings: in vivo
Summary of the method: (§4)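 Male Sprague-Dawley rats, three per compound, receive a single oral dose by gavage in 1% carboxymethylcellulose in 0.9% saline, with food and water ad libitum. Plasma is sampled from 5 to 480 min and drug is quantified by positive-mode LC/MS/MS after acetonitrile/formic acid extraction. The lower limit of quantitation is about 2 ng/mL. Exposure is AUC(0→t) by the linear/log trapezoidal rule, and F is oral fractional bioavailability.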

Mus musculus [9] = assay: Antiinflammatory activity in sc dosed mouse assessed as inhibition of LPS-induced TNFalpha upregulation measured 2 hrs after LPS challenge relative to control; format: functional
Summary of the method: (§5)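 Murine sublethal LPS endotoxemia screen. LPS is injected intraperitoneally and serum TNF-α is measured 2 h later as the end point. Compound is given subcutaneously or orally in a vehicle of 0.6% DMSO plus 1% carboxymethylcellulose (final concentrations) in sterile water. Values are % relative to control.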

Mus musculus [10] = assay: Antiinflammatory activity in mouse assessed as inhibition of LPS-induced TNFalpha upregulation at 0.016 ug, po measured 2 hrs after LPS challenge; format: functional; summary of the method: as §1
[11] = target: C-C chemokine receptor type 2 (Homo sapiens) (UniProt P41597); assay: Antagonist activity at CCR2 in human THP1 cells assessed as inhibition of CCL2-induced chemotaxis at 0.01 nM after 2 hrs by microtiter format trans-well migration assay; format: functional, cell-based; settings: THP-1; summary of the method: as §2
[12] = Cmax in Sprague-Dawley rat at 3 mg/kg, po administered as single dose; format: ADME, organism-based; design: dose 3 mg/kg, route oral; settings: in vivo; summary of the method: as §4
[13] = target: C-C chemokine receptor type 2 (Homo sapiens) (UniProt P41597); assay: Antagonist activity at CCR2 in human THP1 cells assessed as inhibition of CCL2-induced chemotaxis at 100 nM after 2 hrs by microtiter format trans-well migration assay; format: functional, cell-based; settings: THP-1; summary of the method: as §2
Mus musculus [14] = assay: Antiinflammatory activity in po dosed mouse assessed as inhibition of LPS-induced TNFalpha upregulation measured 2 hrs after LPS challenge; format: functional
[15] = target: C-C chemokine receptor type 2 (Homo sapiens) (UniProt P41597); assay: Antagonist activity at CCR2 in human THP1 cells assessed as inhibition of CCL2-induced chemotaxis at 1000 nM after 2 hrs by microtiter format trans-well migration assay; format: functional, cell-based; settings: THP-1; summary of the method: as §2
Mus musculus [16] = assay: Antiinflammatory activity in sc dosed mouse assessed as inhibition of LPS-induced TNFalpha upregulation measured 2 hrs after LPS challenge; format: functional
Mus musculus [17] = assay: Antiinflammatory activity in mouse assessed as inhibition of LPS-induced TNFalpha upregulation at 0.61 ug, po measured 2 hrs after LPS challenge; format: functional; summary of the method: as §1
Mus musculus [18] = assay: Antiinflammatory activity in mouse assessed as inhibition of LPS-induced TNFalpha upregulation at 0.013 mg, sc measured 2 hrs after LPS challenge; format: functional; summary of the method: as §1
Mus musculus [19] = assay: Antiinflammatory activity in mouse assessed as inhibition of LPS-induced TNFalpha upregulation at 0.0023 ug, po measured 2 hrs after LPS challenge; format: functional; summary of the method: as §1
[20] = Clearance in Sprague-Dawley rat at 1 mg/kg, iv administered as single dose; format: ADME, organism-based; design: dose 1 mg/kg, route intravenous; settings: in vivo
Summary of the method: (§6)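 Male Sprague-Dawley rats, three per compound, receive a single intravenous dose in 5% DMSO in 0.9% saline. Food and water are given ad libitum. Plasma is taken at 5, 15, 30, 60, 120, 180, 240 and 480 min. Drug is measured by LC/MS/MS after extraction with 0.1% formic acid in acetonitrile. The curve is back-extrapolated to time zero assuming an initial volume of 0.26 L/kg.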

Mus musculus [21] = assay: Antiinflammatory activity in po dosed mouse assessed as inhibition of LPS-induced TNFalpha upregulation measured 2 hrs after LPS challenge relative to control; format: functional; summary of the method: as §5
Mus musculus [22] = assay: Antiinflammatory activity in mouse assessed as inhibition of LPS-induced TNFalpha upregulation at 0.016 mg, po measured 2 hrs after LPS challenge; format: functional; summary of the method: as §1
[23] = Half life in Sprague-Dawley rat at 1 mg/kg, iv administered as single dose; format: ADME, organism-based; design: dose 1 mg/kg, route intravenous; settings: in vivo; summary of the method: as §6
[24] = Volume of distribution at steady state in Sprague-Dawley rat at 1 mg/kg, iv administered as single dose; format: ADME, organism-based; design: dose 1 mg/kg, route intravenous; settings: in vivo, read-out: Vdss; summary of the method: as §6
Mus musculus [25] = assay: Antiinflammatory activity in mouse assessed as inhibition of LPS-induced TNFalpha upregulation at 0.00013 mg, sc measured 2 hrs after LPS challenge; format: functional
Summary of the method: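 Murine sublethal endotoxemia: LPS given intraperitoneally, serum TNF-α measured 2 h after LPS injection. Compound vehicle 0.6% DMSO plus 1% carboxymethylcellulose (final concentrations) in sterile water.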

[26] = Fractional bioavailability in Sprague-Dawley rat at 3 mg/kg, po administered as single dose; format: ADME, organism-based; settings: in vivo; summary of the method: as §4
Mus musculus [27] = assay: Antiinflammatory activity in mouse assessed as inhibition of LPS-induced TNFalpha upregulation at 0.057 ug, po measured 2 hrs after LPS challenge; format: functional; summary of the method: as §1
[28] = target: C-C chemokine receptor type 2 (Homo sapiens) (UniProt P41597); assay: Antagonist activity at CCR2 in human THP1 cells assessed as inhibition of CCL2-induced chemotaxis at 1 nM after 2 hrs by microtiter format trans-well migration assay; format: functional, cell-based; settings: THP-1; summary of the method: as §2
Mus musculus [29] = assay: Antiinflammatory activity in mouse assessed as inhibition of LPS-induced TNFalpha upregulation at […], sc measured 2 hrs after LPS challenge; format: functional; summary of the method: as §1
Mus musculus [30] = assay: Antiinflammatory activity in mouse assessed as inhibition of LPS-induced TNFalpha upregulation at 0.0055 ug, sc measured 2 hrs after LPS challenge; format: functional; summary of the method: as §1
[31] = AUC (0 to t) in Sprague-Dawley rat at 3 mg/kg, po administered as single dose; format: ADME, organism-based; design: dose 3 mg/kg, route oral; settings: plasma; summary of the method: as §3

C-C chemokine receptor type 2 (Homo sapiens), sequence (P41597 whole entry, looked up): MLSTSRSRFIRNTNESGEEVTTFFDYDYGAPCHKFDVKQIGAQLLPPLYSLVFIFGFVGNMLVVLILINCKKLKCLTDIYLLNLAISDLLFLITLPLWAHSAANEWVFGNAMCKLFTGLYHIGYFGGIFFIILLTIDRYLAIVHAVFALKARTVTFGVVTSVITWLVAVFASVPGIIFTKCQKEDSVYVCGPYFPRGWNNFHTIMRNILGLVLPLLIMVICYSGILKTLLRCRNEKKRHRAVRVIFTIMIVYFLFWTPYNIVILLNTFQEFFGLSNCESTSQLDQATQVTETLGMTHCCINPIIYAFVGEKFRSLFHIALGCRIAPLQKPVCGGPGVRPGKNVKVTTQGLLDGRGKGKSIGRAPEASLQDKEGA

## CC(C)(C)C(=O)N[C@H]1CCCCNC1=O
Mus musculus [1]
  inhibition (INH): 43%
Mus musculus [2]
  inhibition (INH): 80%
Mus musculus [3]
  inhibition (INH): 94%
[4]
  ED50: 0.04 nM
[5]
  inhibition: 102%
[6]
  inhibition: 80%
[7]
  AUC(0-t): 3.86 µg·h/mL
[8]
  half-life: 2.8 h
Mus musculus [9]
  inhibition (INH): 90%
Mus musculus [10]
  inhibition (INH): 70%
[11]
  inhibition: 33%
[12]
  Cmax: 0.989 µg/mL
[13]
  inhibition: 101%
Mus musculus [14]
  ED50: 0.1 µg/kg
[15]
  inhibition: 102%
Mus musculus [16]
  ED50: 0.1 µg/kg
Mus musculus [17]
  inhibition (INH): 80%
Mus musculus [18]
  inhibition (INH): 91%
Mus musculus [19]
  inhibition (INH): 41%
[20]
  clearance: 0.408 L/h/kg
Mus musculus [21]
  inhibition (INH): 80%
Mus musculus [22]
  inhibition (INH): 83%
[23]
  half-life: 2.02 h
[24]
  Vd: 0.7 L/kg
Mus musculus [25]
  inhibition (INH): 81%
[26]
  bioavailability: 71%
Mus musculus [27]
  inhibition (INH): 76%
[28]
  inhibition: 101%
Mus musculus [29]
  inhibition (INH): 44%
Mus musculus [30]
  inhibition (INH): 73%
[31]
  AUC(0-t): 8.22 µg·h/mL
